# Assay results published in ChEMBL document CHEMBL1212766, “Dose escalation study of the safety, tolerability, and pharmacokinetics of nemonoxacin (TG-873870), a novel potent broad-spectrum nonfluorinated quinolone, in healthy volunteers” (Antimicrob Agents Chemother, 2010).
# Experiments:
# Homo sapiens [1] = test: Toxicity in healthy human assessed as occurrence of abdominal pain at 1000 […], po; type: organism-based, Abdomen; set-up: route oral; details: in vivo
# How it was run: (§1)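 Double-blind, placebo-controlled single ascending oral dose; two placebo and six active subjects per cohort. Adverse events were recorded throughout the dosing period and at follow-up, with confinement to 96 h after dosing. Results are reported as number and percentage of subjects with the event (n/N × 100).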
# [2] = Tmax in healthy human at 125 mg, po administered as single dose; details: in vivo
# Homo sapiens [3] = test: Terminal volume of distribution in healthy human at 25 mg, po administered as single dose; details: in vivo
# [4] = Tmax in healthy human at 25 mg, po administered as single dose; details: in vivo
# Homo sapiens [5] = test: Toxicity in healthy human assessed as occurrence of abdominal pain at 1500 […], po; type: organism-based, Abdomen; set-up: route oral; details: in vivo; how it was run: as §1
# Streptococcus pneumoniae [6] = test: Ratio of fAUC to MIC90 for penicillin-resistant Streptococcus pneumoniae; type: functional
# How it was run: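 Fasted healthy adults got a single oral 500 mg dose with 240 ml water. Plasma was sampled predose to 96 h and assayed by LC-MS/MS (5–5,000 ng/ml). Cmax was read from individual profiles, and AUC0-∞ came from linear trapezoid plus extrapolation. Free fraction was measured by ultrafiltration (30,000 MWCO) of 0.5 and 6 h plasma. Free exposure was divided by the isolate MIC90.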
# [7] = Cmax in healthy human at 1000 mg, po administered as single dose; details: in vivo
# Homo sapiens [8] = test: Clearance in healthy human at 50 […], po administered as single dose; type: ADME, organism-based; set-up: route oral; details: in vivo
# How it was run: (§2)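 Randomized, double-blind, placebo-controlled single ascending oral dose in fasted healthy subjects (six on drug per cohort, with 240 ml water). Plasma sampled predose through 96 h and assayed by validated LC-MS/MS over 5–5,000 ng/ml. Oral clearance (CL_o) came from noncompartmental analysis, with AUC_0-∞ from linear trapezoids plus C_last/λz. Values are means (SD).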
# Homo sapiens [9] = test: Toxicity in healthy human assessed as occurrence of erythema at 250 […], po; type: organism-based; set-up: route oral; details: in vivo
# Homo sapiens [10] = test: Toxicity in healthy human assessed as occurrence of headache at 125 […], po; type: organism-based; set-up: route oral; details: in vivo
# Staphylococcus aureus = test: Antimicrobial activity against methicillin-sensitive Staphylococcus aureus; type: functional
# Homo sapiens [11] = test: Toxicity in healthy human assessed as occurrence of oral hypoesthesia at 250 […], po; type: organism-based; set-up: route oral; details: in vivo
# Homo sapiens [12] = test: Toxicity in healthy human assessed as occurrence of nausea at 25 […], po; type: organism-based; set-up: route oral; details: in vivo
# Homo sapiens [13] = test: Toxicity in healthy human assessed as occurrence of erythema at 1500 […], po; type: organism-based; set-up: route oral; details: in vivo
# Homo sapiens [14] = test: Toxicity in healthy human assessed as occurrence of erythema at 25 […], po; type: organism-based; set-up: route oral; details: in vivo
# [15] = Tmax in healthy human at 1000 mg/kg, po administered as single dose; type: ADME, organism-based; set-up: route oral; details: in vivo
# How it was run: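 Tmax was read by visual inspection of individual plasma concentration–time profiles. Plasma was sampled at 0.5-h steps early on and then out to 96 h, and assayed by LC-MS/MS. Subjects were fasted healthy volunteers, six per cohort, given one oral dose with 240 ml water. Values are means (SD).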
# Homo sapiens [16] = test: AUC (0 to infinity) in healthy human at 25 […], po administered as single dose; type: ADME, organism-based, Plasma; set-up: time infinity, route oral; details: in vivo
# Homo sapiens [17] = test: Toxicity in healthy human assessed as occurrence of nausea at 1500 […], po; type: organism-based; set-up: route oral; details: in vivo
# Homo sapiens [18] = test: Toxicity in healthy human assessed as occurrence of oral hypoesthesia at 50 […], po; type: organism-based; set-up: route oral; details: in vivo
# [19] = Clearance in healthy human assessed as recovery of unchanged drug in urine at 500 mg, po administered as single dose; details: read-out: Recovered in urine
# Streptococcus pneumoniae [20] = test: Antimicrobial activity against Streptococcus pneumoniae; type: functional
# Streptococcus pneumoniae [21] = test: Antimicrobial activity against penicillin-sensitive Streptococcus pneumoniae; type: functional
# Homo sapiens [22] = test: AUC (0 to infinity) in healthy human at 250 […], po administered as single dose; type: ADME, organism-based, Plasma; set-up: time infinity, route oral; details: in vivo
# Homo sapiens [23] = test: Toxicity in healthy human assessed as occurrence of pruritus at 1000 […], po; type: organism-based; set-up: route oral; details: in vivo
# Homo sapiens [24] = test: Clearance in healthy human at 250 mg, po administered as single dose; details: in vivo
# Homo sapiens [25] = test: Terminal volume of distribution in healthy human at 250 mg, po administered as single dose; details: in vivo
# [26] = Terminal phase elimination half-life in healthy human at 50 […], po administered single dose; type: ADME, organism-based; set-up: route oral; details: in vivo
# How it was run: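 After one fasted oral dose (six healthy subjects per cohort), plasma was sampled from 0.5 to 96 h and assayed by LC-MS/MS (LLOQ 5 ng/ml). λz came from least-squares regression on at least the last three log-concentration points, and t1/2 = 0.693/λz. Values are means (SD).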
# Homo sapiens [27] = test: Toxicity in healthy human assessed as occurrence of nausea at 1000 […], po; type: organism-based; set-up: route oral; details: in vivo
# Homo sapiens [28] = test: Toxicity in healthy human assessed as occurrence of erythema at 125 […], po; type: organism-based; set-up: route oral; details: in vivo
# Homo sapiens [29] = test: Toxicity in healthy human assessed as occurrence of abdominal pain at 125 […], po; type: organism-based, Abdomen; set-up: route oral; details: in vivo; how it was run: as §1
# [30] = Clearance in healthy human assessed as recovery of unchanged drug in urine at 50 […], po administered as single dose; type: ADME, organism-based; set-up: route oral; details: read-out: Recovered in urine
# How it was run: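 Healthy volunteers, six on drug per cohort, fasted 10 h and given one oral dose with 240 ml water, then fasted 4 h more. Urine was pooled over intervals from 0-2 to 72-96 h and stored at about −70°C. Drug was measured by solid-phase extraction and LC-MS/MS (LLOQ 200 ng/ml), giving the percent of dose recovered unchanged. Values are means (SD).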
# Homo sapiens [31] = test: Toxicity in healthy human assessed as occurrence of erythema at 500 […], po; type: organism-based; set-up: route oral; details: in vivo
# [32] = Cmax in healthy human at 125 mg, po administered as single dose; details: in vivo
# Homo sapiens [33] = test: Toxicity in healthy human assessed as occurrence of headache at 1000 […], po; type: organism-based; set-up: route oral; details: in vivo
# Homo sapiens [34] = test: Clearance in healthy human at 125 […], po administered as single dose; type: ADME, organism-based; set-up: route oral; details: in vivo; how it was run: as §2
# Homo sapiens [35] = test: Toxicity in healthy human assessed as occurrence of ear pain at 1500 […], po; type: organism-based; set-up: route oral; details: in vivo
# Homo sapiens [36] = test: Terminal volume of distribution in healthy human at 1500 mg, po administered as single dose; details: in vivo
# Homo sapiens [37] = test: Toxicity in healthy human assessed as occurrence of contact dermatitis at 125 […], po; type: organism-based; set-up: route oral; details: in vivo
# How it was run: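 Randomized, double-blind, placebo-controlled single ascending oral doses in healthy volunteers (cohorts of 6 active, 2 placebo; 25–1,500 mg). After a 10-h fast, dose given with 240 ml water; fasting continued 4 h. Subjects were confined to 96 h postdose. AEs were recorded throughout dosing and at follow-up, reported as number and percentage of subjects with events per treatment.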
# Homo sapiens [38] = test: AUC (0 to infinity) in healthy human at 500 […], po administered as single dose; type: ADME, organism-based, Plasma; set-up: time infinity, route oral; details: in vivo
smiles,measurement,setting,value
COc1c(N2C[C@@H](C)C[C@H](N)C2)ccc2c(=O)c(C(=O)O)cn(C3CC3)c12 [NEMONOXACIN],Activity,Homo sapiens [1],0%
same,Tmax,[2],0.75 h
same,Vbeta,Homo sapiens [3],4.21 L/kg
same,Tmax,[4],0.92 h
same,Activity,Homo sapiens [5],17%
same,Ratio,Streptococcus pneumoniae [6],906
same,Cmax,[7],7.22 µg/mL
same,CL,Homo sapiens [8],0.23 L/h/kg
same,Activity,Homo sapiens [9],0%
same,Activity,Homo sapiens [10],0%
same,MIC90,Staphylococcus aureus,0.12 mg/L
same,Activity,Homo sapiens [11],0%
same,Activity,Homo sapiens [12],0%
same,Activity,Homo sapiens [13],50%
same,Activity,Homo sapiens [14],0%
same,Tmax,[15],1.67 h
same,AUC,Homo sapiens [16],1.19 µg·h/mL
same,Activity,Homo sapiens [17],17%
same,Activity,Homo sapiens [18],0%
same,dose excreted,[19],34.1%
same,MIC90,Streptococcus pneumoniae [20],0.015 mg/L
same,MIC90,Streptococcus pneumoniae [21],0.015 mg/L
same,AUC,Homo sapiens [22],15.45 µg·h/mL
same,Activity,Homo sapiens [23],17%
same,CL,Homo sapiens [24],0.24 L/h/kg
same,Vbeta,Homo sapiens [25],3.58 L/kg
same,half-life,[26],8.49 h
same,Activity,Homo sapiens [27],0%
same,Activity,Homo sapiens [28],0%
same,Activity,Homo sapiens [29],0%
same,dose excreted,[30],51.1%
same,Activity,Homo sapiens [31],0%
same,Cmax,[32],1.22 µg/mL
same,Activity,Homo sapiens [33],17%
same,CL,Homo sapiens [34],0.22 L/h/kg
same,Activity,Homo sapiens [35],0%
same,Vbeta,Homo sapiens [36],3.42 L/kg
same,Activity,Homo sapiens [37],33%
same,AUC,Homo sapiens [38],32.36 µg·h/mL
